Reference: ChEMBL document CHEMBL4130512, “Design, synthesis and biological evaluation of novel α-hederagenin derivatives with anticancer activity” (Eur J Med Chem, 2017)

Assays:
MKN-45 = assay: Antiproliferative activity against human MKN45 cells assessed as cell viability at 10 uM after 72 hrs by MTT assay relative to control; format: functional; conditions: MKN-45, 72 h, read-out: Activity
Procedure, shortened: (§1)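 Single-concentration MTT screen. Log-phase cells in DMEM with 10% FCS were treated for 72 h in 96-well plates. After MTT and DMSO, absorbance was read at 570 nm. Viability was calculated relative to control as mean ± SD of three independent experiments.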

KB = assay: Antiproliferative activity against human KB cells assessed as cell viability at 10 uM after 72 hrs by MTT assay relative to control; format: functional; conditions: read-out: Activity; procedure, shortened: as §1

Row | Compound | viability at 10 µM (MKN-45) | viability at 10 µM (KB)
1 | CC1(C)CC[C@]2(C(=O)OCc3ccccc3)CC[C@]3(C)C(=CC[C@@H]4[C@@]5(C)CCC(=O)[C@@](C)(COC(=O)c6ccccc6C(=O)O)[C@@H]5CC[C@]43C)[C@@H]2C1 | 40% | 51%
2 | CC1(C)CC[C@]2(C(=O)OCc3ccccc3)CC[C@]3(C)C(=CC[C@@H]4[C@@]5(C)Cc6nccnc6[C@@](C)(COC(=O)CCC(=O)O)[C@@H]5CC[C@]43C)[C@@H]2C1 | 70% | 98%
3 | CC1(C)CC[C@]2(C(=O)OCc3ccccc3)CC[C@]3(C)C(=CC[C@@H]4[C@@]5(C)Cc6nccnc6[C@@](C)(COC(=O)CCC(=O)Oc6ccc(CCO[N+](=O)[O-])cc6)[C@@H]5CC[C@]43C)[C@@H]2C1 | 100% | 69%
4 | CC1(C)CC[C@]2(C(=O)OCc3ccccc3)CC[C@]3(C)C(=CC[C@@H]4[C@@]5(C)CCC(=O)[C@@](C)(COC(=O)CCC(=O)Nc6ccc(N)cc6)[C@@H]5CC[C@]43C)[C@@H]2C1 | 92% | 51%
5 | CC1(C)CC[C@]2(C(=O)OCc3ccccc3)CC[C@]3(C)C(=CC[C@@H]4[C@@]5(C)Cc6nccnc6[C@@](C)(CO)[C@@H]5CC[C@]43C)[C@@H]2C1 | 77% | 75%
6 | CC1(C)CC[C@]2(C(=O)OCc3ccccc3)CC[C@]3(C)C(=CC[C@@H]4[C@@]5(C)CC/C(=N\O)[C@@](C)(CO)[C@@H]5CC[C@]43C)[C@@H]2C1 | 64% | 76%
7 | CC1(C)CC[C@]2(C(=O)OCc3ccccc3)CC[C@]3(C)C(=CC[C@@H]4[C@@]5(C)CCC(OC(=O)CCCCCO[N+](=O)[O-])[C@@](C)(COC(=O)CCCCCO[N+](=O)[O-])[C@@H]5CC[C@]43C)[C@@H]2C1 (stereo not given in full) | 85% | 61%
8 | CC1(C)CC[C@]2(C(=O)OCc3ccccc3)CC[C@]3(C)C(=CC[C@@H]4[C@@]5(C)Cc6nccnc6[C@@](C)(COC(=O)CCC(=O)Nc6ccccc6N)[C@@H]5CC[C@]43C)[C@@H]2C1 | 86% | 57%
9 | CC1(C)CC[C@]2(C(=O)OCc3ccccc3)CC[C@]3(C)C(=CC[C@@H]4[C@@]5(C)Cc6nccnc6[C@@](C)(COC(=O)c6ccccc6C(=O)O)[C@@H]5CC[C@]43C)[C@@H]2C1 | 84% | 81%
10 | CC1(C)CC[C@]2(C(=O)OCc3ccccc3)CC[C@]3(C)C(=CC[C@@H]4[C@@]5(C)CCC(=O)[C@@](C)(COC(=O)CCCCO[N+](=O)[O-])[C@@H]5CC[C@]43C)[C@@H]2C1 | 54% | 60%
11 | CC1(C)CC[C@]2(C(=O)OCc3ccccc3)CC[C@]3(C)C(=CC[C@@H]4[C@@]5(C)Cc6nccnc6[C@@](C)(COC(=O)c6ccccc6C(=O)OCCc6ccc(OCCO[N+](=O)[O-])cc6)[C@@H]5CC[C@]43C)[C@@H]2C1 | 84% | 55%
12 | CC1(C)CC[C@]2(C(=O)OCc3ccccc3)CC[C@]3(C)C(=CC[C@@H]4[C@@]5(C)CCC(=O)[C@@](C)(COC(=O)CCC(=O)OCCc6ccc(OCCO[N+](=O)[O-])cc6)[C@@H]5CC[C@]43C)[C@@H]2C1 | 93% | 76%
13 | CC1(C)CC[C@]2(C(=O)OCc3ccccc3)CC[C@]3(C)C(=CC[C@@H]4[C@@]5(C)CCC(=O)[C@@](C)(COC(=O)CCCCCO[N+](=O)[O-])[C@@H]5CC[C@]43C)[C@@H]2C1 | 75% | 50%
14 | CC1(C)CC[C@]2(C(=O)OCc3ccccc3)CC[C@]3(C)C(=CC[C@@H]4[C@@]5(C)CCC(=O)[C@@](C)(COC(=O)CCC(=O)Nc6ccccc6N)[C@@H]5CC[C@]43C)[C@@H]2C1 | 99% | 50%
15 | CC1(C)CC[C@]2(C(=O)OCc3ccccc3)CC[C@]3(C)C(=CC[C@@H]4[C@@]5(C)CCC(=O)[C@@](C)(COC(=O)c6ccccc6C(=O)Oc6ccc(CCO[N+](=O)[O-])cc6)[C@@H]5CC[C@]43C)[C@@H]2C1 | 78% | 86%
